Tests used:
Format in all cases: functional
Mus musculus [1] = test: Compound was tested at a dose of 20 mg/kg administered subcutaneously for a pretreatment time of 120 min for analgesic activity using phenylbenzoquinone (PBQ); conditions: route subcutaneous
Summary of the method: (§1)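 Mouse phenylbenzoquinone (PBQ) writhing test. Test drug is given sc, ip or iv at the stated pretreatment time before PBQ injection. Mice are placed in individual observation boxes, and total writhes per group are counted over the following 15 min. Vehicle is emulphor/ethanol/saline (1:1:18), diluted from a 1:1 emulphor/ethanol stock, and vehicle-injected controls are run. Result is % inhibition of writhing versus vehicle controls.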

Mus musculus [2] = test: Inhibition of the Mouse PBQ Writhing at a dose of 20 mg/kg ip afer 60 min; conditions: 1 h, route intraperitoneal; summary of the method: as §1
Mus musculus [3] = test: Inhibition of the Mouse PBQ Writhing at a dose of 20 mg/kg sc after 120 min; conditions: 2 h, route subcutaneous; summary of the method: as §1
Mus musculus [4] = test: Inhibition of the Mouse PBQ Writhing at a dose of 20 mg/kg iv afer 30 min; conditions: 0.5 h; summary of the method: as §1
Mus musculus [5] = test: Compound was tested at a dose of 20 mg/kg administered intraperitoneally for a pretreatment time of 60 min; conditions: route intraperitoneal; summary of the method: as §1
Mus musculus [6] = test: Compound was tested at a dose of 20 mg/kg administered subcutaneously for a pretreatment time of 15 min for analgesic activity using phenylbenzoquinone (PBQ); conditions: route subcutaneous; summary of the method: as §1
Mus musculus [7] = test: Inhibition of the Mouse PBQ Writhing at a dose of 20 mg/kg sc after 60 min; conditions: 1 h, route subcutaneous; summary of the method: as §1
Mus musculus [8] = test: Compound was tested at a dose of 20 mg/kg administered subcutaneously for a pretreatment time of 60 min for analgesic activity using phenylbenzoquinone (PBQ); conditions: route subcutaneous; summary of the method: as §1
Mus musculus [9] = test: Inhibition of the Mouse PBQ Writhing at a dose of 20 mg/kg ip afer 20 min; conditions: route intraperitoneal; summary of the method: as §1
Mus musculus [10] = test: Compound was tested at a dose of 20 mg/kg administered intravenously for a pretreatment time of 10 min; conditions: route intravenous; summary of the method: as §1
Mus musculus [11] = test: Inhibition of the Mouse PBQ Writhing at a dose of 20 mg/kg sc after 15 min; conditions: 0.25 h, route subcutaneous; summary of the method: as §1
Mus musculus [12] = test: Inhibition of the Mouse PBQ Writhing at a dose of 20 mg/kg iv afer 10 min; summary of the method: as §1
Mus musculus [13] = test: Compound was tested at a dose of 20 mg/kg administered intraperitoneally for a pretreatment time of 20 min for analgesic activity using phenyl benzoquinone; conditions: route intraperitoneal; summary of the method: as §1
Mus musculus [14] = test: Compound was tested at a dose of 5 mg/kg administered subcutaneously for a pretreatment time of 60 min for analgesic activity using phenylbenzoquinone (PBQ); conditions: route subcutaneous; summary of the method: as §1
Mus musculus [15] = test: Inhibition of the Mouse PBQ Writhing at a dose of 5 mg/kg sc after 60 min; conditions: 1 h, route subcutaneous; summary of the method: as §1
Mus musculus [16] = test: Inhibition of the Mouse PBQ Writhing at a dose of 10 mg/kg sc after 60 min; conditions: 1 h, route subcutaneous; summary of the method: as §1
Mus musculus [17] = test: Compound was tested at a dose of 10 mg/kg administered subcutaneously for a pretreatment time of 60 min for analgesic activity using phenylbenzoquinone (PBQ); conditions: route subcutaneous; summary of the method: as §1

| SMILES | Analgesic activity (Mus musculus [1]) | inhibition in vivo at 20 mg/kg (Mus musculus [2]) [%] | inhibition in vivo at 20 mg/kg (Mus musculus [3]) [%] | inhibition in vivo at 20 mg/kg (Mus musculus [4]) [%] | Analgesic activity (Mus musculus [5]) | Analgesic activity (Mus musculus [6]) | inhibition in vivo at 20 mg/kg (Mus musculus [7]) [%] | Analgesic activity (Mus musculus [8]) | inhibition in vivo at 20 mg/kg (Mus musculus [9]) [%] | Analgesic activity (Mus musculus [10]) | inhibition in vivo at 20 mg/kg (Mus musculus [11]) [%] | inhibition in vivo at 20 mg/kg (Mus musculus [12]) [%] | Analgesic activity (Mus musculus [13]) | Analgesic activity (Mus musculus [14]) | inhibition in vivo at 5 mg/kg (Mus musculus [15]) [%] | inhibition in vivo at 10 mg/kg (Mus musculus [16]) [%] | Analgesic activity (Mus musculus [17]) |
| --- | --- | --- | --- | --- | --- | --- | --- | --- | --- | --- | --- | --- | --- | --- | --- | --- | --- |
| CCCCCC(C)Oc1ccc([C@H]2CCC[C@@H](O)C2)c2[nH]ccc12 (some centres undefined) | 32.4 | 0 | 0 | 0 | 29.2 | 16.7 | 0 | 27.2 | 10 | 24.8 | 21.6 | 20.3 | 24.4 |  |  |  |  |
| CCCCCC(C)Oc1ccc([C@H]2CCC[C@@H](O)C2)c(O)c1 (some centres undefined) |  |  |  |  |  |  | 91.4 | 2.9 |  |  |  |  |  | 23.8 | 29.2 | 54.5 | 15.3 |

— ChEMBL document CHEMBL1123340, “Synthesis and analgesic evaluation of 4-(2-heptyloxy)-7-[(Z)-(3-hydroxycyclohexyl)]indole: a caveat on indole-phenol bioisosterism” (1986)
